For assay [1], the target named is T1, D(2) dopamine receptor (Homo sapiens, UniProt P14416). Kind of assay: Agonist activity at human recombinant D2 receptor expressed in HEK293 cells by FLIPR assay. It counts as functional, cell-based. In a few lines:
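Calcium flux (FLIPR) in HEK-293 cells coexpressing recombinant human D2L with chimeric Gqo5. Efficacy is the maximal response relative to 10 µM dopamine (100%). EC50 is the concentration giving half-maximal stimulation. Values are means (SEM, n ≥ 3).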

In assay [2] the target is T1, D(2) dopamine receptor. Put plainly: Displacement of [125I]PIPAT from human recombinant D2L receptor expressed in HEK293 cells.
Assay [3] concerns the target T2, D(4) dopamine receptor (Homo sapiens, UniProt P21917).
T2 sequence (P21917 whole entry): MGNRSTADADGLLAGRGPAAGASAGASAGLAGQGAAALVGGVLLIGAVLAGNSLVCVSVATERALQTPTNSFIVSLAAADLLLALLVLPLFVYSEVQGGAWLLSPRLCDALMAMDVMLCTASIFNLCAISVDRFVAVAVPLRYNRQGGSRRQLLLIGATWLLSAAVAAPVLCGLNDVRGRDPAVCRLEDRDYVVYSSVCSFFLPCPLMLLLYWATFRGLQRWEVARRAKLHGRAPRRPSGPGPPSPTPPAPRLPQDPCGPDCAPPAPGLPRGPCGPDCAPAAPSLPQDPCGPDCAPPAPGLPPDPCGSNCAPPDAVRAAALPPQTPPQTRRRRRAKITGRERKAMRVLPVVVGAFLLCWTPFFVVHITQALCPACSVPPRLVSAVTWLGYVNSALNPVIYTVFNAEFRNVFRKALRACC
Put plainly: Activity at human recombinant D4.4 receptor expressed in HEK293 cells by FLIPR assay. The format is functional, cell-based.

Assay [4] deals with T2, D(4) dopamine receptor. Kind of assay: Displacement of [3H]A-369508 from human recombinant D4.4 receptor expressed in HEK293 cell membrane. The format is cell membranes. In a few lines:
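Competition binding against the D4-selective agonist radioligand [3H]-A-369508, using membranes from HEK-293 cells engineered to express human D4.4. Mean values (SEM, n ≥ 4).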

The target in assay [5] is T1, D(2) dopamine receptor. Put plainly: Antagonist activity at human recombinant D2 receptor expressed in HEK293 cells by FLIPR assay. It counts as functional, cell-based.

One may read the EC50 as the concentration at which the effect is half-maximal. In general, Ki refers to the equilibrium dissociation constant of an inhibitor or competing ligand from its target. For orientation: IC50 means the concentration needed to halve the response being measured.

T1 sequence (P14416 whole entry): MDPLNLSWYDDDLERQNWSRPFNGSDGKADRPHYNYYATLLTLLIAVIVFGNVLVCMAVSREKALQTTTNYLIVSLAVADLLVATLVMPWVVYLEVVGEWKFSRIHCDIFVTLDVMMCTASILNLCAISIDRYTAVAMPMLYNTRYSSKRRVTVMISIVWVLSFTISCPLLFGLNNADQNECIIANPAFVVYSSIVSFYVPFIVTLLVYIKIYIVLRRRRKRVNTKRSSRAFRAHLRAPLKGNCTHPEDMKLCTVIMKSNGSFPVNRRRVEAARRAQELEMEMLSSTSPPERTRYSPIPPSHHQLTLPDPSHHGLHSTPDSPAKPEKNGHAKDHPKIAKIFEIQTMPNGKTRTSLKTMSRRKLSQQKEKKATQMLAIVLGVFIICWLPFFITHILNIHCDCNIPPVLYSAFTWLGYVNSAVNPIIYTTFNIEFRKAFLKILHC

For `CCO/N=C(\CCN1CCN(c2nccs2)CC1)c1ccccc1`, the EC50 at D(2) dopamine receptor [1] was over 10 µM; on D(4) dopamine receptor [3], 0.0818 µM. Also, the inhibitory constant (Ki) on D(2) dopamine receptor [2] stood at 0.257 µM; at D(4) dopamine receptor [4] it was 0.168 µM. Further, the half-maximal inhibitory concentration (IC50) on D(2) dopamine receptor [5] is over 10 µM.

Regarding `CO/N=C(\CCN1CCN(c2ccccn2)CC1C)c1ccc(Cl)cc1` (stereo not given), the concentration giving a half-maximal response (EC50) is over 10 µM at D(2) dopamine receptor [1] and 0.333 µM at D(4) dopamine receptor [3]. Further, the values for the inhibition constant (Ki) on D(2) dopamine receptor [2] and at D(4) dopamine receptor [4] were 0.0765 µM and 0.0671 µM, respectively. Moreover, at D(2) dopamine receptor [5], the IC50 is over 10 µM.

Consider `CO/N=C(/CCN1CCN(c2ccccn2)CC1)c1ccc(Cl)c(Cl)c1`, for which the results for the EC50 at D(2) dopamine receptor [1] and at D(4) dopamine receptor [3] were over 10 µM and 0.341 µM, respectively. Besides, the IC50 at D(2) dopamine receptor [5] was over 10 µM.

In the case of `CO/N=C(/CCN1CCC(c2cccc[n+]2[O-])CC1)c1ccc(Cl)cc1`, the EC50 was over 10 µM at D(2) dopamine receptor [1] and 0.0464 µM on D(4) dopamine receptor [3]. Also, the 50% inhibitory concentration (IC50) on D(2) dopamine receptor [5] was over 10 µM.

On to `CCCCO/N=C(\CCN1CCN(c2ccccn2)CC1)c1ccccc1`, for which the results for the EC50 at D(2) dopamine receptor [1] and at D(4) dopamine receptor [3] were over 10 µM and 0.382 µM, respectively. Moreover, at D(2) dopamine receptor [5], the IC50 is over 10 µM.

As to `CO/N=C(\CCN1CCC(c2cccc[n+]2[O-])CC1)c1ccc(Cl)cc1`, the values for the EC50 at D(2) dopamine receptor [1] and at D(4) dopamine receptor [3] were over 10 µM and 0.084 µM, respectively. Besides, the 50% inhibitory concentration (IC50) at D(2) dopamine receptor [5] was over 10 µM.

Consider `CCO/N=C(\CCN1CCN(c2ccccc2OC)CC1)c1ccccc1`, for which the concentration for a half-maximal effect (EC50) was over 10 µM at D(2) dopamine receptor [1] and 0.338 µM at D(4) dopamine receptor [3]. Further, the IC50 on D(2) dopamine receptor [5] is over 10 µM.

Consider `CCCO/N=C(\CCN1CCN(c2ccccn2)CC1)c1ccccc1`, for which the EC50 was over 10 µM on D(2) dopamine receptor [1] and 0.32 µM at D(4) dopamine receptor [3]. In addition, the concentration for half-maximal inhibition (IC50) on D(2) dopamine receptor [5] was over 10 µM.

Take `O/N=C(\CCN1CCN(c2ccccn2)CC1)c1ccc(F)cc1`: the half-maximal effective concentration (EC50) on D(2) dopamine receptor [1] is over 10 µM; at D(4) dopamine receptor [3], 0.031 µM. The IC50 at D(2) dopamine receptor [5] was over 10 µM.

For `CCO/N=C(\CCN1CCN(c2ncccn2)CC1)c1ccccc1`, the concentration for a half-maximal effect (EC50) is over 10 µM on D(2) dopamine receptor [1] and 0.615 µM on D(4) dopamine receptor [3]. Besides, the concentration for half-maximal inhibition (IC50) on D(2) dopamine receptor [5] is over 10 µM.

Turning to `O/N=C(\CN1CCN(c2ccccn2)CC1)c1ccc(F)cc1`, the EC50 is over 10 µM on D(2) dopamine receptor [1] and 0.026 µM on D(4) dopamine receptor [3]. Besides, the IC50 on D(2) dopamine receptor [5] was over 10 µM.

As to `CCO/N=C(\CCN1CCN(c2ccc(OC)cc2)CC1)c1ccccc1`, the EC50 at D(2) dopamine receptor [1] and on D(4) dopamine receptor [3] was over 10 µM each time. The IC50 at D(2) dopamine receptor [5] is over 10 µM.

On to `CO/N=C(\c1ccc(Cl)cc1)C(CN1CCN(c2ccccn2)CC1)OC` (stereo not given), for which the EC50 on D(2) dopamine receptor [1] was over 10 µM; at D(4) dopamine receptor [3], 0.195 µM. For the same molecule, the concentration for half-maximal inhibition (IC50) on D(2) dopamine receptor [5] was over 10 µM.

`Cc1cccc(/C(=N/O)C(O)CN2CCN(c3ccccn3)CC2)c1` (stereo not given): the EC50 on D(2) dopamine receptor [1] was over 10 µM; on D(4) dopamine receptor [3], 0.0049 µM. Further, at D(2) dopamine receptor [5], the 50% inhibitory concentration (IC50) was over 10 µM.

As for `Cc1cccc(/C(CCN2CCN(c3ccccn3)CC2)=N/O)c1`, the concentration giving a half-maximal response (EC50) on D(2) dopamine receptor [1] is over 10 µM; at D(4) dopamine receptor [3], 0.0023 µM. Further, the IC50 on D(2) dopamine receptor [5] is over 10 µM.

With `CO/N=C(/c1ccc(Cl)cc1)C(CN1CCN(c2ccccn2)CC1)OC` (stereo not given), the figures for the EC50 on D(2) dopamine receptor [1] and on D(4) dopamine receptor [3] were over 10 µM and 0.285 µM, respectively. Further, the IC50 on D(2) dopamine receptor [5] was over 10 µM.

For the molecule `CCO/N=C1/c2ccccc2CCC1CN1CCN(c2ccccn2)CC1` (stereo not given), the concentration giving a half-maximal response (EC50) is over 10 µM on D(2) dopamine receptor [1] and 4.76 µM on D(4) dopamine receptor [3]. Moreover, the IC50 at D(2) dopamine receptor [5] is over 10 µM.

Consider `CCO/N=C(/CCN1CCN(c2ccccn2)CC1)c1ccccc1`, for which the results for the EC50 at D(2) dopamine receptor [1] and on D(4) dopamine receptor [3] were over 10 µM and 0.045 µM, respectively. Further, the half-maximal inhibitory concentration (IC50) on D(2) dopamine receptor [5] was over 10 µM.

With `CCO/N=C(\CCN1CCN(c2ncccc2C)CC1)c1ccccc1`, the half-maximal effective concentration (EC50) at D(2) dopamine receptor [1] was over 10 µM; on D(4) dopamine receptor [3], 0.253 µM. Also, the concentration for half-maximal inhibition (IC50) at D(2) dopamine receptor [5] was over 10 µM.

Turning to `Cc1ccc(OCc2ccccc2)c(/C(CCN2CCN(c3ccccn3)CC2)=N/O)c1`, the EC50 at D(2) dopamine receptor [1] and on D(4) dopamine receptor [3] was over 10 µM throughout. Further, the IC50 on D(2) dopamine receptor [5] was over 10 µM.

Consider `O/N=C(/CCCN1CCN(c2ccccn2)CC1)c1ccc(F)cc1`, for which the EC50 at D(2) dopamine receptor [1] is over 10 µM; on D(4) dopamine receptor [3], 0.0593 µM. Besides, the half-inhibitory concentration (IC50) on D(2) dopamine receptor [5] was over 10 µM.

As to `O/N=C(/CCN1CCN(c2ncccn2)CC1)c1ccccc1`, the results for the EC50 at D(2) dopamine receptor [1] and at D(4) dopamine receptor [3] were over 10 µM and 0.069 µM, respectively. On D(2) dopamine receptor [5], the IC50 is over 10 µM.

These data come from ChEMBL document CHEMBL1145336, “1-aryl-3-(4-pyridine-2-ylpiperazin-1-yl)propan-1-one oximes as potent dopamine D4 receptor agonists for the treatment of erectile dysfunction” (J Med Chem, 2006).
